≈ marks a conversion by molar mass, not a printed value.
Tests used:
Type in all cases: functional
[1] = test system: Staphylococcus epidermidis; assay: Antibacterial activity against methicillin-resistant Staphylococcus epidermidis by agar microdilution method
Procedure, shortened: (§1)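 MIC by agar microdilution following NCCLS standard M7-A6 (2003), tested against clinical isolates: MRSA n = 6, MRSE n = 5, MSSA n = 5, MSSE n = 5; values given as a single MIC or a range across isolates.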

[2] = test system: Staphylococcus epidermidis; assay: Ratio of Linezolid MIC to compound MIC for methicillin-susceptible Staphylococcus epidermidis
[3] = test system: Streptococcus pneumoniae; assay: Ratio of Linezolid MIC to compound MIC for Streptococcus pneumoniae
[4] = test system: Staphylococcus aureus; assay: Antibacterial activity against methicillin-resistant Staphylococcus aureus by agar microdilution method; procedure, shortened: as §1
[5] = test system: Staphylococcus aureus; assay: Antibacterial activity against methicillin-susceptible Staphylococcus aureus by agar microdilution method; procedure, shortened: as §1
[6] = test system: Staphylococcus aureus; assay: Ratio of Linezolid MIC to compound MIC for methicillin-susceptible Staphylococcus aureus
[7] = test system: Staphylococcus epidermidis; assay: Antibacterial activity against methicillin-susceptible Staphylococcus epidermidis by agar microdilution method; procedure, shortened: as §1
[8] = test system: Streptococcus pneumoniae; assay: Antibacterial activity against Streptococcus pneumoniae by agar microdilution method
Procedure, shortened: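 MIC read by agar microdilution following NCCLS standard M7-A6 (2003), against a panel of 3 Streptococcus pneumoniae clinical isolates. Values in µg/mL, given as a range where the isolates differed.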

Structure (SMILES): C=C[C@]1(C)C[C@@H](OC(=O)N2Cc3ccc(NC(=O)[C@@H]4CCCN4)cc3C2=O)[C@]2(C)[C@H](C)CC[C@]3(CCC(=O)[C@H]32)[C@@H](C)[C@@H]1O.Cl
- MIC [1]: 0.25 µg/mL
- Ratio [2]: 4
- Ratio [3]: 4
- MIC [4]: 0.25 µg/mL
- MIC [5]: 0.25 µg/mL
- Ratio [6]: 4
- MIC [7]: 0.25 µg/mL
- MIC [8]: 0.5 µg/mL

Structure (SMILES): C=C[C@]1(C)C[C@@H](OC(=O)N2Cc3ccc(F)cc3C2=O)[C@]2(C)[C@H](C)CC[C@]3(CCC(=O)[C@H]32)[C@@H](C)[C@@H]1O
- MIC [1]: 0.125 µg/mL (≈ 0.251 µM)
- Ratio [2]: 4
- Ratio [3]: 4
- MIC [4]: 0.125 µg/mL (≈ 0.251 µM)
- MIC [5]: 0.125 µg/mL (≈ 0.251 µM)
- Ratio [6]: 4
- MIC [7]: 0.125 µg/mL (≈ 0.251 µM)
- MIC [8]: 0.125 µg/mL (≈ 0.251 µM)

Structure (SMILES): C=C[C@]1(C)C[C@@H](OC(=O)N2Cc3cc(N4CCN(C)CC4)ccc3C2=O)[C@]2(C)[C@H](C)CC[C@]3(CCC(=O)[C@H]32)[C@@H](C)[C@@H]1O
- MIC [1]: 0.125 µg/mL (≈ 0.216 µM)
- Ratio [2]: 4
- Ratio [3]: 4
- MIC [4]: 0.125 µg/mL (≈ 0.216 µM)
- MIC [5]: 0.125 µg/mL (≈ 0.216 µM)
- Ratio [6]: 4
- MIC [7]: 0.125 µg/mL (≈ 0.216 µM)
- MIC [8]: 0.25 µg/mL (≈ 0.433 µM)

Structure (SMILES): C=C[C@]1(C)C[C@@H](OC(=O)N2Cc3cc(N)ccc3C2=O)[C@]2(C)[C@H](C)CC[C@]3(CCC(=O)[C@H]32)[C@@H](C)[C@@H]1O
- MIC [1]: 0.125 µg/mL (≈ 0.253 µM)
- Ratio [2]: 4
- Ratio [3]: 4
- MIC [4]: 0.125 µg/mL (≈ 0.253 µM)
- MIC [5]: 0.125 µg/mL (≈ 0.253 µM)
- Ratio [6]: 4
- MIC [7]: 0.125 µg/mL (≈ 0.253 µM)
- MIC [8]: 0.125 µg/mL (≈ 0.253 µM)

Structure (SMILES): C=C[C@]1(C)C[C@@H](OC(=O)N2CCc3cc(OC)c([N+](=O)[O-])cc3C2=O)[C@]2(C)[C@H](C)CC[C@]3(CCC(=O)[C@H]32)[C@@H](C)[C@@H]1O
- MIC [1]: 0.25 µg/mL (≈ 0.44 µM)
- Ratio [2]: 4
- Ratio [3]: 4
- MIC [4]: 0.25 µg/mL (≈ 0.44 µM)
- MIC [5]: 0.125 µg/mL (≈ 0.22 µM)
- Ratio [6]: 4
- MIC [7]: 0.25 µg/mL (≈ 0.44 µM)
- MIC [8]: 0.25 µg/mL (≈ 0.44 µM)

Source: ChEMBL document CHEMBL1938381, “Design, synthesis, and structure-activity relationship studies of conformationally restricted mutilin 14-carbamates” (2012)
